Values belong to the molecule of their own block, whether it stands above or below them.
How the values were obtained:
[1] = tested on: Rattus norvegicus; test: Biodistribution of I-125 labeled compound in rat lungs, 1 hr after intravenous injection. value expressed in average % dose per organ; value may range from 11.5 to 26.1; type: ADME, organism-based, Lung; conditions: in vivo
[2] = tested on: Rattus norvegicus; test: Biodistribution of I-125 labeled compound in rat blood, 1 hr after intravenous injection. value expressed in average % dose per organ; value may range from 0.99 to 1.37; type: ADME, organism-based; conditions: in vivo
[3] = tested on: Rattus norvegicus; test: Biodistribution of I-125 labeled compound in rat brain to blood ratio, 2 min after intravenous injection. value expressed in % dose per gram ratio; type: ADME, organism-based
In short: (§1)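 Rats given I-125 diamine iv; tissue activity at 2 min or 1 h compared with diluted injected-dose aliquots. % dose per gram approximated as % dose per organ divided by mean organ weight (brain 1.65 g; blood 18 g). Ratio taken from the per-gram values.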

[4] = tested on: Rattus norvegicus; test: Biodistribution of I-125 labeled compound in rat heart, 2 min after intravenous injection. value expressed in average % dose per organ; value may range from 2.20 to 3.07; type: ADME, organism-based; conditions: in vivo
[5] = tested on: Rattus norvegicus; test: Biodistribution of I-125 labeled compound in rat brain, 1 hr after intravenous injection. value expressed in average % dose per organ; value may range from 1.51 to 2.17; type: ADME, organism-based; conditions: in vivo
[6] = tested on: Rattus norvegicus; test: Biodistribution of I-125 labeled compound in rat brain, 2 min after intravenous injection. value expressed in average % dose per organ; value may range from 1.45 to 1.89; type: ADME, organism-based; conditions: in vivo
[7] = tested on: Rattus norvegicus; test: Biodistribution of I-125 labeled compound in rat blood, 2 min after intravenous injection. value expressed in average % dose per organ; value may range from 2.74 to 5.33; type: ADME, organism-based; conditions: in vivo
[8] = tested on: Rattus norvegicus; test: Biodistribution of I-125 labeled compound in rat liver, 1 hr after intravenous injection. value expressed in average % dose per organ; value may range from 7.32 to 10.1; type: ADME, organism-based; conditions: in vivo
[9] = tested on: Rattus norvegicus; test: Biodistribution of I-125 labeled compound in rat liver, 2 min after intravenous injection. value expressed in average % dose per organ; value may range from 6.36 to 14.2; type: ADME, organism-based; conditions: in vivo
[10] = tested on: Rattus norvegicus; test: Biodistribution of I-125 labeled compound in rat thyroid, 2 min after intravenous injection. value expressed in average % dose per organ; value may range from 0.15 to 0.25; type: ADME, organism-based, Thyroid gland; conditions: in vivo
[11] = tested on: Rattus norvegicus; test: Biodistribution of I-125 labeled compound in rat heart, 1 hr after intravenous injection. value expressed in average % dose per organ; value may range from 1.12 to 1.86; type: ADME, organism-based; conditions: in vivo
[12] = species: Rattus norvegicus; test: Distribution coefficient at pH 7.0 in rat; type: ADME, organism-based
In short: (§2)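 Octanol/buffer partition: I-125 labeled diamine mixed with 3 g each of 1-octanol and 0.1 M phosphate buffer at pH 7.0 or 7.4, vortexed 3× 1 min, centrifuged 5 min. Two 0.5 g samples of each layer counted. Value is cpm/g octanol over cpm/g buffer, usually repeated three times.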

[13] = species: Rattus norvegicus; test: Distribution coefficient at pH 7.4 in rat; type: ADME, organism-based; in short: as §2
[14] = tested on: Rattus norvegicus; test: Biodistribution of I-125 labeled compound in rat thyroid, 1 hr after intravenous injection. value expressed in average % dose per organ; value may range from 0.16 to 0.26; type: ADME, organism-based, Thyroid gland; conditions: in vivo
[15] = The protein binding ability of compound was expressed in Percent free; type: ADME; conditions: read-out: % free
In short: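 Binding to pooled human serum was measured by equilibrium dialysis. 0.4 mL serum and 0.4 mL 0.15 M phosphate buffer, pH 7.4, were separated by a membrane, and 0.025 μCi radiolabeled diamine was added on the buffer side. Cells were rotated at 37 °C for 18 h, and aliquots from both sides were weighed and counted. % free = buffer/serum radioactivity concentration ratio × 100. The membrane was also counted.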

[16] = tested on: Rattus norvegicus; test: Biodistribution of I-125 labeled compound in rat lungs, 2 min after intravenous injection. value expressed in average % dose per organ; value may range from 24.6 to 42.2; type: ADME, organism-based, Lung; conditions: in vivo
[17] = tested on: Rattus norvegicus; test: Biodistribution of I-125 labeled compound in rat muscle, 1 hr after intravenous injection. value expressed in average % dose per organ; value may range from 11.3 to 17.1; type: ADME, organism-based, Muscle tissue; conditions: in vivo
[18] = tested on: Rattus norvegicus; test: Biodistribution of I-125 labeled compound in rat muscle, 2 min after intravenous injection. value expressed in average % dose per organ; value may range from 4.59 to 12.0; type: ADME, organism-based, Muscle tissue; conditions: in vivo
[19] = tested on: Rattus norvegicus; test: Biodistribution of I-125 labeled compound in rat brain to blood ratio, 1 hr after intravenous injection. value expressed in % dose per gram ratio; type: ADME, organism-based; in short: as §1
[20] = tested on: Rattus norvegicus; test: Biodistribution of I-125 labeled compound in rat blood, 1 hr after intravenous injection. value expressed in average % dose per organ; value may range from 1.64 to 1.91; type: ADME, organism-based; conditions: in vivo
[21] = tested on: Rattus norvegicus; test: Biodistribution of I-125 labeled compound in rat blood, 2 min after intravenous injection. value expressed in average % dose per organ; value may range from 3.95 to 6.09; type: ADME, organism-based; conditions: in vivo
[22] = tested on: Rattus norvegicus; test: Biodistribution of I-125 labeled compound in rat heart, 2 min after intravenous injection. value expressed in average % dose per organ; value may range from 2.13 to 2.96; type: ADME, organism-based; conditions: in vivo
[23] = tested on: Rattus norvegicus; test: Biodistribution of I-125 labeled compound in rat liver, 1 hr after intravenous injection. value expressed in average % dose per organ; value may range from 11.0 to 13.4; type: ADME, organism-based; conditions: in vivo
[24] = tested on: Rattus norvegicus; test: Biodistribution of I-125 labeled compound in rat brain, 1 hr after intravenous injection. value expressed in average % dose per organ; value may range from 0.95 to 1.00; type: ADME, organism-based; conditions: in vivo
[25] = tested on: Rattus norvegicus; test: Biodistribution of I-125 labeled compound in rat liver, 2 min after intravenous injection. value expressed in average % dose per organ; value may range from 12.3 to 15.0; type: ADME, organism-based; conditions: in vivo
[26] = tested on: Rattus norvegicus; test: Biodistribution of I-125 labeled compound in rat thyroid, 1 hr after intravenous injection. value expressed in average% dose per organ; value may range from 0.19 to 0.25; type: ADME, organism-based, Thyroid gland; conditions: in vivo
[27] = tested on: Rattus norvegicus; test: Biodistribution of I-125 labeled compound in rat thyroid, 2 min after intravenous injection. value expressed in average % dose per organ; value may range from 0.13 to 0.19; type: ADME, organism-based, Thyroid gland; conditions: in vivo
[28] = tested on: Rattus norvegicus; test: Biodistribution of I-125 labeled compound in rat brain, 2 min after intravenous injection. value expressed in average% dose per organ; value may range from 0.85 to 1.01; type: ADME, organism-based; conditions: in vivo
[29] = tested on: Rattus norvegicus; test: Biodistribution of I-125 labeled compound in rat heart, 1 hr after intravenous injection. value expressed in average % dose per organ; value may range from 2.29 to 2.35; type: ADME, organism-based; conditions: in vivo
[30] = tested on: Rattus norvegicus; test: Biodistribution of I-125 labeled compound in rat […] ratio, 1 hr after intravenous injection. value expressed in % dose per gram ratio; type: ADME, organism-based; conditions: in vivo
[31] = tested on: Rattus norvegicus; test: Biodistribution of I-125 labeled compound in rat lungs, 1 hr after intravenous injection. value expressed in average % dose per organ; value may range from 15.1 to 17.1; type: ADME, organism-based, Lung; conditions: in vivo
[32] = tested on: Rattus norvegicus; test: Biodistribution of I-125 labeled compound in rat lungs, 2 min after intravenous injection. value expressed in average % dose per organ; value may range from 31.6 to 34.0; type: ADME, organism-based, Lung; conditions: in vivo
[33] = tested on: Rattus norvegicus; test: Biodistribution of I-125 labeled compound in rat muscle, 1 hr after intravenous injection. value expressed in average % dose per organ; value may range from 11.0 to 15. 8; type: ADME, organism-based, Muscle tissue; conditions: in vivo
[34] = tested on: Rattus norvegicus; test: Biodistribution of I-125 labeled compound in rat muscle, 2 min after intravenous injection. value expressed in average % dose per organ; value may range from 5.95 to 6.51; type: ADME, organism-based, Muscle tissue; conditions: in vivo

Average dose per organ [1]: 16.1%
Average dose per organ [2]: 1.15%
Ratio [3]: 4.49%
Average dose per organ [4]: 2.67%
Average dose per organ [5]: 1.79%
Average dose per organ [6]: 1.71%
Average dose per organ [7]: 4.09%
Average dose per organ [8]: 8.01%
Average dose per organ [9]: 9.54%
Average dose per organ [10]: 0.17%
Average dose per organ [11]: 1.49%
Distribution coefficient [12]: 44.8
Distribution coefficient [13]: 176
Average dose per organ [14]: 0.21%
fraction unbound [15]: 0.159
Average dose per organ [16]: 33%
Average dose per organ [17]: 14.6%
Average dose per organ [18]: 7.44%
Ratio [19]: 16.7%
Structure (SMILES): CCCc1cc(I)cc(CNCCCN(C)C)c1O

Average dose per organ [20]: 1.74%
Average dose per organ [21]: 5.3%
Ratio [3]: 1.91%
Average dose per organ [22]: 2.51%
Average dose per organ [23]: 12.4%
Average dose per organ [24]: 0.97%
Average dose per organ [25]: 13.8%
Average dose per organ [26]: 0.22%
Average dose per organ [27]: 0.16%
Average dose per organ [28]: 0.94%
Average dose per organ [29]: 2.33%
Distribution coefficient [12]: 260
Distribution coefficient [13]: 468
fraction unbound [15]: 0.0517
Ratio [30]: 5.99%
Average dose per organ [31]: 16.3%
Average dose per organ [32]: 33%
Average dose per organ [33]: 13.4%
Average dose per organ [34]: 6.17%
Structure (SMILES): CN(C)CCCNCc1cc(I)cc(C2CCCCC2)c1O

Source: ChEMBL document CHEMBL1122426, “Radioiodine-labeled N,N-dimethyl-N'-(2-hydroxy-3-alkyl-5-iodobenzyl)-1,3-propanediamines for brain perfusion imaging” (J Med Chem, 1983)
